Screening results from PubChem BioAssay.
MC4R barr agon = activates human MC4R beta-arrestin recruitment. P32245. actives 0.98% (n = 360,000). activation, % at 8.9 µM. U2OS MC4R beta-arrestin complementation, luminescence; percent of melanotan II response, DMSO zero;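 active means activation above a per-plate cutoff, the mean activation of sample wells on that plate plus 3 SD, cut at about 8% in these data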
MC4R antagonist = blocks human MC4R cAMP signaling; inhibition, % at 6.5 µM; actives 0.48% (n = 360,000); P32245; AID 540295; MC4R-expressing cells, MTII-stimulated cAMP, LANCE TR-FRET;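 active means inhibition above its plate's cutoff, the mean of tested wells on that plate plus 3 SD, cut at about 29% in these data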;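 further: 0% = Melanotan II alone and 100% = Melanotan II plus saturating MCL0020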
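material = U2OS cells stably expressing human melanocortin 4 receptor (MC4R) | also added = Melanotan II challenge | dosing = single nominal compound dose of 6.5 µM | detection = TR-FRET with Eu-cAMP and labeled anti-cAMP, 671 nm | replication = singlicate | timing = compound 30 min, challenge 1 h, detection 1 h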
ATG4B inhibitor = blocks human ATG4B protease cleavage of LC3 substrate; Q9Y4P1; ATG4B cleavage of LC3-PLA2, NBD-HPC fluorescence, 1 h; inhibition, % at 8.33 µM; actives 0.51% (n = 340,000); in the data active means inhibition above about 40%
Target sequence (Q9Y4P1 whole entry, looked up): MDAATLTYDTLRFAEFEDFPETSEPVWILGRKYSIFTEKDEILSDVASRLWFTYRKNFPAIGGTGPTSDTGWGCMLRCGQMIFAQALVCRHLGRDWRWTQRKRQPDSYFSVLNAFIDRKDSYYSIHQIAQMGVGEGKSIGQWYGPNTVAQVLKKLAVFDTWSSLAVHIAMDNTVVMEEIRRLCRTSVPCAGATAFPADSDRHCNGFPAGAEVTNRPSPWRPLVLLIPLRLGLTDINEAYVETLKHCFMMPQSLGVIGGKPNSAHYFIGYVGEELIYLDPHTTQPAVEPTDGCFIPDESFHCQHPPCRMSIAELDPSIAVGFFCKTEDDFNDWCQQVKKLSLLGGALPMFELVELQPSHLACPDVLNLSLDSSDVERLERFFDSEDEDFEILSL
SMARCA2 act = increases SMARCA2 function in MMTV reporter cells; MG213 cells, MMTV-luciferase reporter, dexamethasone, overnight; activation, % at 9.1 µM; actives 1% (n = 370,000); in the data active means activation above about 7.8%;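 further: 0% = vehicle wells and 100% = reference activator wells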
MPTP block = permeability transition pore inhibition | isolated mouse mitochondria, Ca2+ swelling absorbance, 30 min | inhibition, % at 10 µM | actives 1.4% (n = 360,000) | AID 602449;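 active means inhibition of 50% or more, scaled per plate between neutral and stimulator controls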;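 further: 0% = DMSO wells given calcium and 100% = 1 mM EGTA wells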
MC4R barr conf = human MC4R beta-arrestin agonism confirmation; shares compounds with MC4R barr agon; U2OS MC4R beta-arrestin recruitment, luminescence; scaled DMSO 0%, Melanotan II 100%; activation, % at 8.9 µM; actives 31% (n = 2,400);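 active means mean activation across replicates above the hit cutoff set in the earlier primary screen, cut at about 8% in these data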
MOR DOR agonist = counter-screen for MC4R agonists: agonists of mu-delta opioid heterodimer. activation, % at 9.2 µM. shares compounds with MC4R barr agon. AID 602194. U2OS PathHunter beta-arrestin, beta-gal luminescence; percent of deltorphin B response, DMSO zero. actives 5.8% (n = 2,400);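 active means mean activation across replicates exceeds the hit threshold derived in the earlier primary screen, cut at about 18% in these data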;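 further: 100% = deltorphin B at 0.9 µM final and 0% = DMSO alone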
The depositor's hits bear a star; x = no result shown. Hits are enriched below; roughly 4.1% of the tested compounds scored in any of these assays.

SMILES	MC4R barr agon	MC4R antagonist	ATG4B inhibitor	SMARCA2 act	MPTP block	MC4R barr conf	MOR DOR agonist
Cc1cc(C)c(/C=N/NC(=O)c2nnn(-c3nonc3N)c2CN2CCC(C)CC2)c(C)c1	17*	15	-13	1	1	16*	5
C=CCNC(=O)CN(C(=O)Cc1cccc(OC(F)(F)F)c1)c1cccc(Br)c1	x	x	x	0	x	x	x
C=C(C)c1ccc(C(C)(C)NC(=O)N(Cc2ccccc2)Cc2ccco2)cc1	17*	-1	14	-4	0	-3	4
CCCCOc1ccc(C(=O)NC2CCCCN(Cc3ccc(C)cc3)C2=O)cc1 (centres undefined)	x	x	x	-5	x	x	x
CCCCOc1ccc(C(=O)N/C(=C\c2cccc([N+](=O)[O-])c2)C(=O)OCc2ccco2)cc1	20*	10	-7	-1	7	-1	2
CCOC(=O)c1sc(N(Cc2ccccc2)C(=O)CCl)nc1C	16*	25	6	-5	-1	4	38*
Cc1ccc(C(=O)N(C)[C@H]2C[C@H]3c4[nH]c5c(-c6cccc(C)c6)cccc5c4CCN3C[C@H]2[C@H](C)O)cc1	x	x	x	-3	x	x	x
Cc1cc(N/N=C/c2ccc(Cl)cc2)nc(NCc2ccccc2)n1	0	4	23	-1	39	x	x
COc1ccc(CCn2c(C)cc(C(=O)CSc3nnnn3-c3ccccc3)c2C)cc1OC	17*	0	0	4	3	8	4
CN1CC=C(c2ccccc2)N(c2ccc(Cl)cc2)C1=O	x	x	x	-1	x	x	x
Cc1ccc(/C=C/c2onc(C)c2S(=O)(=O)N2CCC(C(=O)N3CCCCC3)CC2)cc1	0	-4	0	-1	-1	x	x
C/C(CC(=O)Nc1ccc(Cl)cc1C(F)(F)F)=N\NC(=O)c1ccccn1	-2	-2	-2	5	1	x	x
COC(=O)c1cccc(NC(=S)NCCC2=CCCCC2)c1	3	-2	-4	-1	5	x	x
Cc1ccc(OCC(=O)Oc2c(C)cccc2C)cc1	4	14	13	-2	-1	x	x
CSc1snnc1-c1ccccc1	-2	2	3	0	-1	x	x
O=C(OCc1cn(Cc2ccccc2F)nn1)N1CCCC1	x	x	x	-2	x	x	x
O=C(Nc1ccc(N2CCOCC2)cc1)c1ccc2nc(-c3ccco3)c(-c3ccco3)nc2c1	10*	-14	11	3	0	-1	17
COC(=O)[C@]12C[C@H](CC(=O)N3CCCC3)C(=O)N(Cc3ccccc3)C1=C[C@H](C1CCCC1)O[C@@H]2C	x	x	x	-4	x	x	x
Cc1nnc(NC(=O)c2oc3ccccc3c2C)s1	-2	-6	2	3	0	x	x
O=C(NC(=S)Nc1ccc2oc(=O)ccc2c1)c1cccc(Cl)c1	20*	-4	-3	-3	0	4	5
CCCCOCCCNC(=O)C[C@H]1C(=O)N(Cc2ccc(OC)cc2)C2=CCCC[C@@]21C(=O)OCC	x	x	x	-4	x	x	x
CCC(C(=O)OCC(=O)NC(=O)NC(C)(C)C)c1ccccc1 (centres undefined)	9.7*	28	-4	-3	-1	3	14
CCN(CC)CCCN=Cc1c(O)n(-c2c(C)cccc2C)c(=O)c2ccccc12	-1	-2	-3	-2	1	x	x
O=[N+]([O-])c1ccc(S(=O)(=O)Nc2ccc(-c3ccccc3)cc2)cc1	15*	6	x	0	23	1	7
COc1cc(-c2nc(-c3ccc(NC(=O)c4ccc5c(c4)OCO5)cc3)no2)cc(OC)c1OC	23*	10	-16	8.0*	-1	28*	24*
SMILES	MC4R barr agon	MC4R antagonist	ATG4B inhibitor	SMARCA2 act	MPTP block	MC4R barr conf	MOR DOR agonist
CCCC(=O)OC12CCCN(C1)/C(=C/c1ccc(Cl)cc1)C2 (centres undefined)	x	x	x	-2	x	x	x
CCC(=O)NC(=S)Nc1ccc(NC(=O)COc2ccc(Cl)c(C)c2)cc1	19*	12	4	0	0	3	5
Fc1ccccc1/C=N/Nc1nc2ccccc2o1	13*	-1	-6	3	0	-1	5
C=CCn1c(SCC(=O)NC(=O)NCc2ccco2)nc2sc(CC)cc2c1=O	12*	-6	-8	-4	1	2	3
C=CCN=C1NC(c2ccccc2)C(C(=O)OC)=C(C)N1C (centres undefined)	x	x	x	2	x	x	x
O=C1c2ccccc2C(=O)c2c(Nc3ccc(CCO)cc3)ccc(O)c21	19*	12	-2	-1	4	6	6
COc1ccc(-c2cscc2N)cc1	x	x	x	-8	x	x	x
COC(=O)[C@]12C[C@H](CC(=O)N3CCCCC3)C(=O)N(CCC3=CCCCC3)C1=C[C@H](C1CCCC1)O[C@@H]2C	x	x	x	-6	x	x	x
COc1ccc(/C=C/C(=O)Oc2ccc(/C=N/NC(=O)c3ccccc3)cc2)cc1OC	23*	5	-13	-2	0	-2	22*
Cc1cccc(NC(=O)Nc2ccc(S(N)(=O)=O)cc2)c1	-1	10	-11	-1	-1	x	x
CCOC(=O)c1cccc(NC(=O)CSc2nnc(COc3ccccc3C)o2)c1	11*	-12	-2	1	8	3	9
Cc1ccc(S(=O)(=O)c2nc(NCCN(C)C)sc2Cl)cc1	4	19	0	-3	-4	x	x
COC(=O)c1c(-c2ccc(OC)cc2)c2c(c3c4cc(OC)ccc4n(S(=O)(=O)c4ccc(C)cc4)c13)C(=O)N(C)C2	x	x	x	-3	x	x	x
C[C@H]1CN(S(=O)(=O)C(C)(C)C)[C@@H](CCO)/C1=C\c1ccccc1	x	x	x	-3	x	x	x
O=C(COC(=O)c1ccccc1OC(F)F)Nc1ccc(N2CCCCC2)cc1	11*	-2	3	-1	0	-1	4
NC(Cc1ccc(Cl)cc1)c1csc(NC(=O)Nc2ccccc2)n1 (centres undefined)	20*	1	x	-6	7	22*	13
O=C(CCCN1C(=O)/C(=C\c2ccccc2)SC1=S)Nc1ccc(O)cc1	-1	-6	9	-5	0	x	x
CCCOc1ccc(N2C(=O)CC(NNC(=O)c3ccc(COc4ccccc4)o3)C2=O)cc1 (centres undefined)	13*	21	-5	-1	1	5	7
Brc1ccc2nc(-c3ccc(CN4CCC5(CC4)CNc4ccccc45)cc3)c(-c3ccccc3)nc2c1	x	x	x	-1	x	x	x
COc1cc2c(cc1NC(=O)Nc1cccc(C)c1)oc1ccccc12	11*	6	9	-1	18	2	2
CC(C)C[C@H]1COc2cc(Br)ccc2S(=O)(=O)N1Cc1cn(Cc2ccc(F)cc2)nn1	x	x	x	0	x	x	x
Cc1cc(C)c2nc(-c3ccccn3)cc(C(=O)Nc3cc(C)on3)c2c1	16*	14	10	1	4	3	4
